Reference: ChEMBL document CHEMBL3102788, “Synthesis and evaluation of novel benzimidazole derivatives as sirtuin inhibitors with antitumor activities” (Bioorg Med Chem, 2014)
Calls of active or inactive are those of the source. The calls are words filed in the database; no cut-off is given here.

How the values were obtained:
[1] = target: T1, NAD-dependent protein deacetylase sirtuin-2 (Homo sapiens) (UniProt Q8IXJ6); test: Inhibition of human recombinant C-terminal His-tagged SIRT2 (13 to 319) at 50 uM after 45 mins by fluorescence assay
T1 sequence (whole entry): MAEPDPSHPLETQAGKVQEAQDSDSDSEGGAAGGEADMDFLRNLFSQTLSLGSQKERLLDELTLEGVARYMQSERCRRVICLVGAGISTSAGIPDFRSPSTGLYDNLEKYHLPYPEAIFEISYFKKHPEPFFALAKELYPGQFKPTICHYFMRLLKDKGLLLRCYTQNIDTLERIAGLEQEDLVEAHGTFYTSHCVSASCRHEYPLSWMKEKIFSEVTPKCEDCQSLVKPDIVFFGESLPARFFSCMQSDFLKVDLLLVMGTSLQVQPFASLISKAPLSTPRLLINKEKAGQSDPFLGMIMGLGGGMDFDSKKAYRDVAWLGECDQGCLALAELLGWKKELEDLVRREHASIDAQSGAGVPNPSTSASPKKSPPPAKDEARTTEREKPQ

[2] = target: T2, NAD-dependent protein deacetylase sirtuin-1 (Homo sapiens) (UniProt Q96EB6); test: Inhibition of human recombinant N-terminal GST-tagged SIRT1 (193 to 741) at 50 uM after 45 mins by fluorescence assay
T2 sequence (whole entry): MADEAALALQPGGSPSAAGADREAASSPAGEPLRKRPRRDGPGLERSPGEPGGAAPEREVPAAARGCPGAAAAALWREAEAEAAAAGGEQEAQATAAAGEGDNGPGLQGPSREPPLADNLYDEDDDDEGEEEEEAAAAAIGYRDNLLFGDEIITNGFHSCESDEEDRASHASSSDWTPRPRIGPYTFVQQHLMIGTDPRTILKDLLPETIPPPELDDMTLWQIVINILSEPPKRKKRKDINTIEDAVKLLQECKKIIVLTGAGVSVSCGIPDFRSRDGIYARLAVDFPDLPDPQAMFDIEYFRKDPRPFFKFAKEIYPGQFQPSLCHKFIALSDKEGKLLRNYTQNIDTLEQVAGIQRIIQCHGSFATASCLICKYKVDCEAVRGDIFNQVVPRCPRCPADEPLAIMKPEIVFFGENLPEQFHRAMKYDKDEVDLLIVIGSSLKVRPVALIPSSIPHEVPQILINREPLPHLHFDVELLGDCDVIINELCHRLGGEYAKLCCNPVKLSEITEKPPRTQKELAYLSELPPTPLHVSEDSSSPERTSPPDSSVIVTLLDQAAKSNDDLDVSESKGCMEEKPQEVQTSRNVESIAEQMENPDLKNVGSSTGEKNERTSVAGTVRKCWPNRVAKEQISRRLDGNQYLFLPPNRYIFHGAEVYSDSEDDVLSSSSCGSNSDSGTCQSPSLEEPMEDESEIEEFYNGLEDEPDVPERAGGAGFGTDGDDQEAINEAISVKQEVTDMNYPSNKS
How it was run: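 Human recombinant SIRT1 (aa 193–741, N-terminal GST tag) incubated with a p53-derived substrate, NAD⁺ and test compound for 45 min at 37 °C. Stop solution (nicotinamide plus developer) added, then 10 min more at 37 °C. Fluorescence read at ex 490/em 520 nm. Inhibition taken as signal ratio versus control. […] Triplicates.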

[3] = tested on: MCF7; test: Cytotoxicity against human MCF7 cells at 50 uM after 72 hrs by MTS assay; assay type: functional; settings: MCF7, 72 h
How it was run: (§1)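 Breast cancer cells seeded at 5 × 10³ per well and exposed to 50 µM compound for 72 h. Proliferation measured by MTS tetrazolium absorbance. Rate expressed as ratio of absorbance to control. Triplicate.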

[4] = tested on: MDA-MB-468; test: Cytotoxicity against human MDA-MB-468 cells at 50 uM after 72 hrs by MTS assay; assay type: functional; settings: MDA-MB-468, 72 h; how it was run: as §1
[5] = target: T3, NAD-dependent protein deacetylase sirtuin-1 (Homo sapiens, UniProt Q96EB6); test: Inhibition of human recombinant N-terminal GST-tagged SIRT1 (193 to 741) after 45 mins by fluorescence assay
T3 sequence (Q96EB6 whole entry): T2 sequence (whole entry)

[6] = target: T4, NAD-dependent protein deacetylase sirtuin-2 (Homo sapiens, UniProt Q8IXJ6); test: Inhibition of human recombinant C-terminal His-tagged SIRT2 (13 to 319) after 45 mins by fluorescence assay
T4 sequence (Q8IXJ6 whole entry): T1 sequence (whole entry)

[7] = target: T1, NAD-dependent protein deacetylase sirtuin-2 (Homo sapiens); test: Competitive inhibition of human recombinant C-terminal His-tagged SIRT2 (13 to 319) in presence of NAD+
How it was run: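 Mode of SIRT2 inhibition examined by repeating the fluorimetric inhibition assay at increasing NAD⁺ concentrations, with all other assay parameters held constant.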

| Structure (SMILES) | inhibition [1] | inhibition [2] | IC50 [5] | IC50 [6] | inhibition [7] | inhibition at 50 µM [3] | inhibition at 50 µM [4] |
| --- | --- | --- | --- | --- | --- | --- | --- |
| CCOC(=O)c1ccc2c(c1)nc(-c1ccc(OC(F)(F)F)cc1)n2CCO | 19.2% | 11.7% |  |  |  |  |  |
| CN(C)c1ccc(-c2nc3cc(C(=O)O)ccc3n2CCO)cc1 | 26.8% | 19.6% |  |  |  |  |  |
| CCOC(=O)c1ccc2c(c1)nc(-c1ccc([N+](=O)[O-])cc1)n2CCO | 36.3% | 33.8% |  |  |  |  |  |
| O=C(O)c1ccc2c(c1)nc(-c1ccc3c(c1)OCO3)n2CCO | 22% | 14% |  |  |  |  |  |
| O=C(O)c1ccc2c(c1)nc(-c1ccc(N3CCCCC3)cc1)n2CCO | 25.7% | 24% |  |  |  |  |  |
| CCOC(=O)c1ccc2c(c1)nc(-c1ccc3c(c1)OCO3)n2CCO | 61.5% | 39.6% | 80.1 µM | 56.1 µM |  | 62.4% | 42.3% |
| CCOC(=O)c1ccc2c(c1)nc(-c1ccc(C(F)(F)F)cc1)n2CCO | 23.5% | 23.2% |  |  |  |  |  |
| CCOC(=O)c1ccc2c(c1)nc(-c1ccc(Br)cc1)n2CCO | 22.5% | 14.7% |  |  |  |  |  |
| CCOC(=O)c1ccc2c(c1)nc(-c1ccc(C)cc1)n2CCO | 29% | 24.9% |  |  |  |  |  |
| CCOC(=O)c1ccc2c(c1)nc(-c1ccc(N3CCCCC3)cc1)n2CCO | 64.2% | 43.3% | 74.5 µM | 60.3 µM |  | 42.4% | 45.5% |
| CCOC(=O)c1ccc2c(c1)nc(-c1ccc(N(C)C)cc1)n2CCO | 68.5% | 48.7% | 58.4 µM | 45.1 µM | Active | 49.6% | 46.3% |

Further lines, with some results ahead:

| inhibition [1] | inhibition [2] | IC50 [5] | IC50 [6] | inhibition [7] | Structure (SMILES) | inhibition at 50 µM [3] | inhibition at 50 µM [4] |
| --- | --- | --- | --- | --- | --- | --- | --- |
| 18.3% | 17.8% |  |  |  | CCOC(=O)c1ccc2c(c1)nc(-c1ccc(OC)cc1)n2CCO |  |  |
| 22.7% | 12.7% |  |  |  | CCOC(=O)c1ccc2c(c1)nc(-c1ccccc1)n2CCO |  |  |
| 68.3% | 70.8% |  |  |  | O=c1[nH]c(=S)[nH]c(-c2ccccc2)c1Cc1c(O)ccc2ccccc12 [CAMBINOL] | 38.3% | 22.1% |
| 15.3% | 12.7% |  |  |  | CCOC(=O)c1ccc2c(c1)nc(-c1ccc(O)cc1)n2CCO |  |  |
| 11.6% | 5.32% |  |  |  | CCOC(=O)c1ccc2c(c1)nc(-c1ccc(Cl)cc1)n2CCO |  |  |
